Among the data in ChEMBL document CHEMBL3351845, “Synthesis and in vitro stability of amino acid prodrugs of 6-β-naltrexol for microneedle-enhanced transdermal delivery” (Bioorg Med Chem Lett, 2014) are Time, t1/2 and solubility values, retold here.

Series [1] is described as follows: Stability in pH 5.0 0.3 M acetate buffer assessed as time duration in which 90% produg stability at 1 mg by HPLC method. It counts as physicochemical. The settings on record: in vitro. The method in brief:
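Roughly 1 mg prodrug was added to 10 mL of 0.3 M acetate buffer, pH 5.0, thermostated at 32 °C, then vortexed 1 min and filtered through 0.45 μm nylon. Degradation was followed over time by C-8 reversed-phase HPLC with UV at 215 or 278 nm, mobile phase 70:30 ACN:aqueous TFA/octane sulfonate, pH 3.0. t90 is the time to 10% loss; runs in duplicate.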

Series [2] can be described thus: Half life in pH 7.4 25 mM HEPES buffered Hank's balanced salt solution at assessed as prodrug hydrolysis 1 mg by HPLC method. It counts as physicochemical. The settings on record: buffer. Summed up: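 About 1 mg prodrug went into 10 mL of 25 mM HEPES-buffered Hanks' balanced salt solution, pH 7.4, held at 37 °C. The mixture was vortexed 1 min and filtered through 0.45 μm nylon. Samples were run by reversed-phase C-8 HPLC with UV at 215 or 278 nm, mobile phase 70:30 ACN:aqueous 0.1% TFA/0.065% octane sulfonate, pH 3.0. Half-life was read from pseudo-first-order hydrolysis; duplicate runs.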

The subject of another series is Plasma. The series can be described thus: Half life in 50% human plasma in presence of 50% PBS buffer assessed prodrug hydrolysis by HPLC method. Format: ADME, cell-free. The method in brief: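 Each prodrug was made up as a DMSO stock, and 40.0 μL was added to 760.0 μL of 50% human plasma in 50% PBS (pH 7.4), pre-warmed to 37 °C. Aliquots taken at set times got salicylamide internal standard, were vortexed, centrifuged, dried under N2, and taken up in methanol/0.04% HFBA. Analysis used gradient HPLC on a phenyl column against an eight-point calibration. Kapp came from log(AUC prodrug/AUC IS) versus time; n=3, mean ± SD.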

Series [3] in a line: Solubility in pH 7.4 25 mM HEPES buffered Hank's balanced salt solution by HPLC method. It counts as physicochemical. The settings on record: buffer.

Turning to `O=C(O[C@@H]1CC[C@@]2(O)[C@H]3Cc4ccc(O)c5c4[C@@]2(CCN3CC2CC2)[C@H]1O5)[C@@H]1CCCN1`, the Time in series [1] was 0.217 days.
In the case of `NCCC(=O)O[C@@H]1CC[C@@]2(O)[C@H]3Cc4ccc(O)c5c4[C@@]2(CCN3CC2CC2)[C@H]1O5`, in series [1], the Time was found to be 5.6 days. In addition, the t1/2 in series [2] stood at 12 h.
Take `CC(C)[C@H](N)C(=O)O[C@@H]1CC[C@@]2(O)[C@H]3Cc4ccc(O)c5c4[C@@]2(CCN3CC2CC2)[C@H]1O5`: the Time in series [1] is 5.2 days. Further, the t1/2 in the series with Plasma was found to be 18.2 h; in series [2], 11.5 h.
On to `CCC(C)[C@H](N)C(=O)O[C@@H]1CC[C@@]2(O)[C@H]3Cc4ccc(O)c5c4[C@@]2(CCN3CC2CC2)[C@H]1O5` (some centres not stated), for which, in series [1], the Time came to 14 days. In addition, the t1/2 was determined as 31.2 h in the series on Plasma and 22 h in series [2]. In addition, in series [3], the solubility result was “Insoluble”.
Consider `CC(C)C[C@H](N)C(=O)O[C@@H]1CC[C@@]2(O)[C@H]3Cc4ccc(O)c5c4[C@@]2(CCN3CC2CC2)[C@H]1O5`, for which the Time in series [1] turned out to be 0.9 days.
As to `C[C@H](N)C(=O)O[C@@H]1CC[C@@]2(O)[C@H]3Cc4ccc(O)c5c4[C@@]2(CCN3CC2CC2)[C@H]1O5`, in series [1], the Time is 0.412 days.
